GalR3 antagonist = antagonists of human GalR3. O60755. HEK293 GalR3-CNG cAMP membrane potential fluorescence; galR3 body fused to GalR1 C-terminus. inhibition, % at 3 µM. 360,000 tested, 0.44% active. AID 651719;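 active means inhibition above the screen-wide average plus 3 SD, cut at about 13% in these data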;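 further: forskolin and galanin both at EC90 stimulate the cells; cAMP rise reported by CNG channel membrane potential dye signal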
Target sequence (O60755 1-299 limits assumed): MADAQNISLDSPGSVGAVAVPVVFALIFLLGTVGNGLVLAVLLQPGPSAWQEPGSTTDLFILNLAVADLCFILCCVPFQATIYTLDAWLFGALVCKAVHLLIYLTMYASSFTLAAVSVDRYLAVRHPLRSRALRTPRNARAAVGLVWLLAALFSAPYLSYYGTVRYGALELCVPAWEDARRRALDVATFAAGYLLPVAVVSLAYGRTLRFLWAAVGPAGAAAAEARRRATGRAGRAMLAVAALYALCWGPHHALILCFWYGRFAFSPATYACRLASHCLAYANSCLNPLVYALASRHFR
OX1R antag-1 = human HCRTR1 antagonism; O43613; CHO/OX1R cells, Fluo-8 calcium fluorescence, orexin A; inhibition, % at 5 µM; 330,000 tested, 0.43% active; AID 434989;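 active means inhibition above its plate's threshold, mean inhibition of all tested compounds on the plate plus 3 SD, cut at about 37% in these data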
Target sequence (O43613 whole entry, looked up): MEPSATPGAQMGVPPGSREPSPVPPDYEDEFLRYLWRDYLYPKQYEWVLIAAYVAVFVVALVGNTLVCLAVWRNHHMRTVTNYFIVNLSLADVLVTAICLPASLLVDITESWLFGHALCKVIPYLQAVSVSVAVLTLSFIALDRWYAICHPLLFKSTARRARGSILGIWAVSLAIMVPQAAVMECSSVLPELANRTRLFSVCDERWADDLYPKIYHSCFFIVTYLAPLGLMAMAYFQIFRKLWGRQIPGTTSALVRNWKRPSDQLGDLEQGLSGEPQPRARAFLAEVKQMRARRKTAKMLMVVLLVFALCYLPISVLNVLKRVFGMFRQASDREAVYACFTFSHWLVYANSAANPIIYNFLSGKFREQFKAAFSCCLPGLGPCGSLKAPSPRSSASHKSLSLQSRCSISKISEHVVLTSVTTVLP
CHO parental Ca = counter-screen: ATP calcium response change in parental CHO cells; parental CHO-K1, ATP-induced calcium, Fluo-8 fluorescence; inhibition, % at 5.6 µM; 330,000 tested, 0.63% active; AID 463079;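 active means inhibition above that plate's mean sample inhibition plus 3 SD, cut at about 26% in these data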
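Assay system: parental CHO cells; Read-out basis: percent inhibition of ATP-evoked calcium rise, normalized to controls; Benchmarks: ATP and no-ATP DMSO wells; Compound dosing: single nominal dose of 5.6 µM per compound; Signal: Fluo-8 calcium dye fluorescence; Also added: ATP as calcium-mobilizing challenge; Repeats: singlicate.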
GPR7 antagonist = human neuropeptides B/W receptor 1 antagonism | GPR7-expressing cells, fluorescence antagonist assay | inhibition, % at 4.4 µM | 290,000 tested, 1.1% active | AID 1861; in the data active means inhibition above about 16%, passing the limit was not always enough;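 further: cells stimulated with the agonist NPW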
OX1R antag-2 = blocks the human orexin 1 receptor. OX1R-expressing cells, FRET antagonist read-out. inhibition, % at 6.6 µM. 330,000 tested, 1.8% active. AID 485270; in the data active means inhibition mostly above about 38%, no sharp cut-off; inactive means mostly below about 40%
Of the large screens only hits and unclear results are named; the others gave an inactive call. Compounds with a hit are over-represented: about 3.1% of the library has one in this group of screens.

Cc1ccc(S(=O)(=O)CCC(=O)OCc2nnc(-c3ccc([N+](=O)[O-])cc3)o2)cc1	none (no result: OX1R antag-1, CHO parental Ca, GPR7 antagonist, OX1R antag-2)
CC(=O)C1=C(C)N(CC(C)C)C(=S)NC1c1ccc(Br)cc1 (stereo not given)	none (no result: OX1R antag-1, CHO parental Ca, GPR7 antagonist, OX1R antag-2)
O=C(COc1cccc2ccccc12)N/N=C/c1ccco1	none
C=CCn1c(C)c(/C=C/c2cc[n+](C)cc2)c2ccccc21	OX1R antag-2 48
O=c1[nH]c(=S)[nH]c2nc(-c3ccccc3)cnc12	OX1R antag-2 63 (no result: GPR7 antagonist)
N#C/C(=C(/O)COC(=O)c1ccccc1O)c1nc2ccccc2s1	OX1R antag-2 53
CCCNC(=O)C1(C)CCN1C(=O)Cc1ccc(C(C)(C)C)cc1 (stereo not given)	none (no result: OX1R antag-1, CHO parental Ca, GPR7 antagonist, OX1R antag-2)
O=C(Nc1ccccn1)c1ccc([N+](=O)[O-])cc1Cl	OX1R antag-2 55.7
CCOC(=O)C1=CCN(S(=O)(=O)c2ccc(F)cc2)C1c1cccc(C)c1 (stereo not given)	none (no result: OX1R antag-1, CHO parental Ca, GPR7 antagonist, OX1R antag-2)
CSc1nsc(N/N=C/c2ccc3c(c2)OCO3)c1C#N	OX1R antag-2 41.1
O=C(Cn1cccc1C(=O)c1ccccc1)NCCCc1ccccc1	none
CNc1nc(SC)n(C)c(=O)c1N=O	OX1R antag-2 48.4 (no result: GalR3 antagonist)
COc1ccc(S(=O)(=O)NNC(=S)NCCc2ccccc2)c(OC)c1	none
CCOC(=O)N[C@H](C(=O)N1CCC[C@H]1C(=O)NCc1ccccc1)C(C)C	none (no result: OX1R antag-1, CHO parental Ca, GPR7 antagonist, OX1R antag-2)
CCc1sc(N2C(=O)C3C4CCC(C4=C(C)C)C3C2=O)nc1-c1ccccc1 (stereo not given)	OX1R antag-2 38
O=C(COc1ccccc1)Nc1cccc(-c2nnc(-c3ccccc3)o2)c1	none (no result: GPR7 antagonist)
COc1ncc(-c2ccc3c(c2)S(=O)(=O)c2cccc(C(=O)O)c2C3=O)cn1	OX1R antag-2 38 (no result: GPR7 antagonist)
CCOC(=O)/C=C/C(=O)Nc1ccc(Oc2ccccc2)cc1	CHO parental Ca 44
O=C(Cn1cnc2cc([N+](=O)[O-])ccc2c1=O)Nc1ccc(N2CCOCC2)cc1	none
O=C(CCCN1C(=O)/C(=C/c2ccco2)SC1=S)Nc1cccc(C(=O)O)c1	OX1R antag-2 61.1
CC(=O)Oc1ccc2c(c1)O/C(=C\c1ccncc1)C2=O	none (no result: GalR3 antagonist)
CCc1nnc(SCC(=O)Nc2nccs2)n1CC	none
COc1ccc(NC(=O)C2CCCN2S(=O)(=O)c2cccc3cccnc23)cc1OC (stereo not given)	none
O=[N+]([O-])c1ccccc1Nc1nc(-c2cccnc2)cs1	OX1R antag-2 60
O=C(NCc1ccccn1)[C@@H]1CCCN1C(=O)[C@@H]1CCCN1C(=O)c1cccc(Cl)c1	none (no result: OX1R antag-1, CHO parental Ca, GPR7 antagonist, OX1R antag-2)
Nc1nnc(CC(=O)N/N=C/c2ccc([N+](=O)[O-])cc2)s1	OX1R antag-2 75.1
NC(=O)C1CCN(C(=O)c2cc(-c3ccc(Cl)s3)nc3ccccc23)CC1	none (no result: GPR7 antagonist)
COC(=O)C1=C(C)N(C)C(=NCc2ccc(C(F)(F)F)cc2)NC1c1ccc(Cl)cc1 (stereo not given)	none (no result: OX1R antag-1, CHO parental Ca, GPR7 antagonist, OX1R antag-2)
COc1cccc(CNC(=O)Cn2ccc3cc(S(=O)(=O)N4CCCC4)ccc32)c1OC	none
Cc1ccc([C@H]2C[C@H](n3cc(-c4ccc(F)cc4)nn3)[C@@H](O)CN2C(=O)C2CCCCC2)cc1	none (no result: OX1R antag-1, CHO parental Ca, GPR7 antagonist, OX1R antag-2)
NC(=O)c1oc2ccccc2c1NC(=O)c1ccc([N+](=O)[O-])o1	OX1R antag-2 48
Cc1onc(-c2c(Cl)cccc2Cl)c1C(=O)N1CCc2ccccc21	OX1R antag-2 40
Cc1ccc(S(=O)(=O)N(C)C)cc1NC(=S)Nc1cccc2ccccc12	GPR7 antagonist 46
COc1ccc2c(c1)NC(c1ccc(N(C)C)cc1)c1cccn1-2 (stereo not given)	OX1R antag-2 67
O=C(Nc1ccc(Br)c(C(F)(F)F)c1)c1ccccc1	none
O=C(OCC(=O)N1CCCC1=O)c1ccc(Cl)cc1[N+](=O)[O-]	OX1R antag-2 58 (no result: GPR7 antagonist)
CC(=O)Nc1cccc(NC(=O)CSc2ncc(-c3ccc(Cl)cc3)n2Cc2ccco2)c1	OX1R antag-1 73.2, CHO parental Ca 61.4, GPR7 antagonist 36.6, OX1R antag-2 81.6
CC(C)(C)c1cc[n+](-c2[nH]c(=O)sc2/C=N/N=C(\[O-])c2cccnc2)cc1	OX1R antag-2 58.1
O=C(COc1ccc(F)cc1Cl)Nc1ccccc1C(=O)N1CCCCC1	CHO parental Ca 99 (no result: GPR7 antagonist)
COc1ccc(Cn2nc(C)cc2C)cc1OC	CHO parental Ca 99
CC1CCCCC1NC(=O)CCn1ccc2cc(S(=O)(=O)N3CCCC3)ccc21 (stereo not given)	none (no result: GalR3 antagonist)
O=C(Nc1nc2ccccc2s1)c1ccccc1[N+](=O)[O-]	none
Cc1ccc(C)c(S(=O)(=O)Nc2ccccc2C(=O)Nc2cc(C)on2)c1	OX1R antag-2 36.1
CCOC(=O)c1ccc(NC(=O)CN2CCc3ccccc3C2)cc1	none
O=C1c2ccccc2C(=O)c2c1ncn2-c1ccccc1	OX1R antag-2 64
CC(NC(=O)c1cccc(S(=O)(=O)N2CCN(Cc3ccccc3)CC2)c1)c1ccc(Cl)cc1 (stereo not given)	none (no result: OX1R antag-1, CHO parental Ca, GPR7 antagonist, OX1R antag-2)
Cc1ccc[n+](-c2nc([O-])sc2/C=N/Nc2ccc([N+](=O)[O-])cc2)c1	none
Cc1cc(C(=O)COc2ccc(Cl)cc2Br)c(C)n1C	CHO parental Ca 26.3
COc1cc(NC(=O)CSc2nc(C3CC3)nc3ccccc23)cc(OC)c1	OX1R antag-2 46.8
NC(=O)c1ccc[n+](Cc2ccc(-c3ccccc3)cc2)c1	none
CCOc1ccc(C(CCc2ccccc2)NC(=O)c2ccccc2OC)cc1OCC (stereo not given)	OX1R antag-1 47.4 (no result: GalR3 antagonist)
C[C@@H]1OC(C2CCCCC2)N(C)[C@H]2C[C@H]3c4[nH]c5cccc(-c6ccccc6)c5c4CCN3C(=O)[C@@H]12 (stereo not given in full)	none (no result: OX1R antag-1, CHO parental Ca, GPR7 antagonist, OX1R antag-2)
CCCCn1c(N)c(N(Cc2ccccc2OC)C(=O)c2ccc([N+](=O)[O-])s2)c(=O)[nH]c1=O	OX1R antag-2 50 (no result: GPR7 antagonist)
COc1cccc(NC(=O)CN(C)C(=O)CN2C(=O)c3ccc([N+](=O)[O-])cc3C2=O)c1	OX1R antag-2 47.9 (no result: GPR7 antagonist)
O=C(CSc1nnnn1-c1cccc(F)c1)NC1CC1	none (no result: GPR7 antagonist)
O=C(Nc1cccc([N+](=O)[O-])c1)Nc1cccc([N+](=O)[O-])c1	CHO parental Ca 34
CN1CCN(c2ccc(NC(=O)c3ccc([N+](=O)[O-])o3)cc2Cl)CC1	OX1R antag-2 54
CC(=O)Nc1ccc(NC(=O)COC(=O)c2ccc([N+](=O)[O-])o2)cc1	OX1R antag-2 37 (no result: GPR7 antagonist)
CC(=O)c1ccc(NC(=O)/C(Cl)=C/c2ccccc2)cc1	CHO parental Ca 42
COc1ccc2c(c1OC)C(=O)N1C(C(=O)O)Cc3c([nH]c4ccccc34)C21 (stereo not given)	OX1R antag-2 75
O=C(c1ccc(F)cc1)N1CCN2C(=O)c3ccccc3C12c1ccc(Cl)cc1 (stereo not given)	GPR7 antagonist 16.0
c1nnc2c3c4c(sc3ncn12)CCCC4	none (no result: GalR3 antagonist, OX1R antag-1, CHO parental Ca, OX1R antag-2)

Screens: PubChem BioAssay, The Scripps Research Institute Molecular Screening Center
